Laboratory results: ChEMBL document CHEMBL1687835, “Using bioluminescence to monitor treatment response in real time in mice with Mycobacterium ulcerans infection” (2011)
The source made the active and inactive calls.

Tests used:
[1] = test system: Mycobacterium ulcerans; assay: Antimicrobial activity against recombinant Mycobacterium ulcerans Mu1059 expressing luxAB from vibrio harveyi infected BALB/c mouse assessed as reduction in foodpad relative light unit after 2 weeks relative to basal level; type: functional, organism-based
Summary of the method: (§1)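 Same preventive schedule, with five mice/group sacrificed weekly. Each minced footpad homogenate (in 2 ml PBS) was read by taking a 200-µl sample, adding 20 µl of 1% decanal, and measuring light for 4 s immediately on a luminometer, in duplicate. Log-transformed RLU was compared with day 0 by unpaired t test or one-way ANOVA with Dunnett's posttest (alpha 0.05).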

[2] = test system: Mycobacterium ulcerans; assay: Antimicrobial activity against Mycobacterium ulcerans Mu1059 expressing luxAB from vibrio harveyi infected BALB/c mouse assessed as reduction in foodpad CFU count after 4 weeks; type: functional, organism-based
Summary of the method: (§2)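 Preventive footpad model in female BALB/c mice: treatment started 2 weeks post-infection and was given 5 days/week for 4 weeks (RIF 10 mg/kg gavage; STR 150 mg/kg s.c.). Five mice/group were sacrificed weekly. Footpads were minced in 2 ml PBS, and serial dilutions were plated in duplicate on selective 7H11 at 32°C for 3–4 months. Detection limit was 2 CFU/footpad. Log CFU was compared with day 0 by t test or ANOVA/Dunnett.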

[3] = test system: Mycobacterium ulcerans; assay: Antimicrobial activity against recombinant Mycobacterium ulcerans Mu1059 expressing luxAB from vibrio harveyi infected BALB/c mouse assessed as reduction in foodpad CFU count after 1 week relative to basal level; type: functional, organism-based; summary of the method: as §2
[4] = test system: Mycobacterium ulcerans; assay: Antimicrobial activity against wild type Mycobacterium ulcerans ATCC 19423 infected BALB/c mouse assessed as delay to time to foodpad swelling; type: functional, organism-based
[5] = test system: Mycobacterium ulcerans; assay: Antimicrobial activity against recombinant Mycobacterium ulcerans Mu1059 expressing luxAB from vibrio harveyi infected BALB/c mouse assessed as reduction in foodpad CFU count after 2 weeks relative to basal level; type: functional, organism-based; summary of the method: as §2
[6] = test system: Mycobacterium ulcerans; assay: Antimicrobial activity against recombinant Mycobacterium ulcerans Mu1059 expressing luxAB from vibrio harveyi infected BALB/c mouse assessed as reduction in foodpad relative light unit after 1 week relative to basal level; type: functional, organism-based; summary of the method: as §1
[7] = test system: Mycobacterium ulcerans; assay: Antimicrobial activity against Mycobacterium ulcerans Mu1059 expressing luxAB from vibrio harveyi infected BALB/c mouse assessed as delay to time to foodpad swelling; type: functional
Summary of the method: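 Female BALB/c mice, 4 weeks old, were infected in the left hind footpad with 0.03 ml of bacterial suspension in PBS. From week 2 (lesion index 0), treatment ran for 4 weeks, 5 days/week, with drugs in water, 0.2 ml: RIF 10 mg/kg by gavage; STR or KAN 150 mg/kg subcutaneously. After treatment, 15 mice/group were scored weekly for 23 weeks; swelling was defined as lesion index 1.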

[8] = test system: Mycobacterium ulcerans; assay: Antimicrobial activity against wild type Mycobacterium ulcerans Mu1059 infected BALB/c mouse assessed as reduction in foodpad CFU count after 4 weeks

| SMILES | Activity [1] | Activity [2] | Activity [3] | Activity [4] | Activity [5] | Activity [6] | Time [7] [weeks] | Activity [8] |
| --- | --- | --- | --- | --- | --- | --- | --- | --- |
| CN[C@@H]1[C@H](O[C@H]2[C@H](O[C@H]3[C@H](O)[C@@H](O)[C@H](N=C(N)N)[C@@H](O)[C@@H]3N=C(N)N)O[C@@H](C)[C@]2(O)C=O)O[C@@H](CO)[C@H](O)[C@H]1O | Active | Active | Active | inactive | Active | Active | – | – |
| NC[C@H]1O[C@H](O[C@H]2[C@H](O)[C@@H](O[C@H]3O[C@H](CO)[C@@H](O)[C@H](N)[C@H]3O)[C@H](N)C[C@@H]2N)[C@H](O)[C@@H](O)[C@@H]1O [KANAMYCIN] | – | inactive | – | inactive | – | – | 3 | Active |
